The text below walks through data of ChEMBL document CHEMBL4052646, “Synthesis of nοvel artemisinin dimers with polyamine linkers and evaluation of their potential as anticancer agents” (Bioorg Med Chem, 2017).

Calls of active or inactive are those of the source. The calls are words filed in the database; no cut-off is given here.

Assay [1] deals with HUVEC. Briefly: Cytotoxicity against HUVEC assessed as reduction in cell number at 10 uM after 48 hrs by MTT assay. It counts as functional, Homo sapiens. Summed up:
(§1)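 Cells seeded at 10×10^3 (MCF7) or 15×10^3 (HUVEC, primary from umbilical cords, passages 2-3) per well, exposed to agents at different concentrations up to 10 µM for 48 h. MTT added at 1/10 medium volume, 2 h at 37°C, formazan dissolved in acidified isopropanol, absorbance read at 490 nm. Confirmed by haemocytometer counts. IC50 and maximal percent decrease interpolated from graphs. Mean ± S.E.M. versus untreated cells.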

Assay [2] deals with MCF7. The assay can be described thus: Cytotoxicity against human MCF7 cells assessed as reduction in cell number after 48 hrs by MTT assay. It counts as functional, cell-based. As to conditions: for IC50: MCF7, 48 h. The method, boiled down: as §1
The subject of assay [3] is MCF7. Briefly: Induction of necrosis in human MCF7 cells at 10 uM after 48 hrs by Annexin V-FITC/PI staining based flow cytometry. It counts as functional, cell-based.
For assay [4], the system named is MCF7. Briefly: Induction of apoptosis in human MCF7 cells at 10 uM after 48 hrs by Annexin V-FITC/PI staining based flow cytometry. It counts as functional, cell-based.
Assay [5] concerns MCF7. The assay can be described thus: Induction of ROS production in human MCF7 cells after 4 to 6 hrs by carboxy-H2DCFDA dye based fluorescence assay. Format: functional, cell-based. The method, boiled down: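 MCF7 cells seeded at 15×10^3/well, exposed to agents 24 h later for 4 h. After PBS washes, cells loaded with 50 µM carboxy-H2DCFDA for 15 min in the dark. Fluorescence read at excitation 492–495 nm and emission 517–527 nm.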

Assay [6] has as its system MCF7. The assay can be described thus: Decrease in pleiotrophin secretion in conditioned media of human MCF7 cells at 10 uM after 24 hrs by Western blot analysis. Format: functional, cell-based. The method, boiled down:
(§2)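 MCF7 cells treated with 10 µM agent for 24 h. PTN in the whole conditioned medium was captured on heparin-Sepharose for 16 h at 4°C and eluted in reducing Laemmli buffer. Lysates were run in parallel. Blots were probed with mouse anti-PTN (1:1,000), normalised to β-actin, and quantified by densitometry as percent of untreated (n=3).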

Assay [7] concerns HUVEC. The assay can be described thus: Cytotoxicity against HUVEC assessed as reduction in cell number after 48 hrs by MTT assay. Format: functional, cell-based. As to conditions: Homo sapiens. The method, boiled down: as §1
In a further assay the test system is Chorioallantoic membrane. Briefly: In vivo antiangiogenic activity in Leghorn chicken embryo chorioallantoic membrane assessed as decrease in total vessel length at 10 nmol/egg after 48 hrs relative to control. Also on record: scale not given: the % may be the effect or the level left. Format: functional, Gallus gallus. The method, boiled down: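 Windows opened in fertilized Leghorn eggs on day 4. On day 9, agent in 20 µl PBS applied to 1 cm² of CAM inside a plastic ring. After 48 h at 37°C, CAMs fixed in situ, excised and air-dried. Total vessel length measured by image analysis as percent change versus control. At least three experiments, 10–20 eggs per point.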

Assay [8] has as its system MCF7. Briefly: Decrease in pleiotrophin protein expression in human MCF7 cell lysate at 10 uM after 24 hrs by Western blot analysis. It counts as functional, cell-based. Summed up: as §2
Assay [9] concerns MCF7. The assay can be described thus: Cytotoxicity against human MCF7 cells assessed as reduction in cell number at 10 uM after 48 hrs by MTT assay. It counts as functional. The method, boiled down:
as §1

Assay [10] has as its system MCF7. Briefly: Cytotoxicity against human MCF7 cells assessed as reduction in cell number at 10 uM cotreated with spermidine after 48 hrs by MTT assay. It counts as functional, cell-based. The method, boiled down: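 MCF7 cells given the conjugate, the unconjugated artemisinin derivative, spermidine, or the derivative plus spermidine, each at 10 µM, for 48 h. Cell number measured by MTT at 490 nm after formazan solubilisation in acidified isopropanol. Reported as mean ± S.E.M. relative to untreated cells.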

For `COC(=O)N(CCCCNC(=O)OCCC[C@H]1O[C@@H]2O[C@@]3(C)CC[C@H]4[C@H](C)CC[C@@H]([C@H]1C)[C@@]24OO3)CCCNC(=O)OCCC[C@H]1O[C@@H]2O[C@@]3(C)CC[C@H]4[C@H](C)CC[C@@H]([C@H]1C)[C@@]24OO3`, the Efficacy with HUVEC [1] is listed as 35%; in the assay with MCF7 [9], 76%. Further, the Activity result is “Dose-dependent effect” in the assay on MCF7 [2] and 12% with Chorioallantoic membrane. Further, the IC50 is 1000 nM with MCF7 [2] and 1200 nM in the assay on HUVEC [7]. The result in the assay with MCF7 [3], with MCF7 [4] and in the assay with MCF7 [5] was inactive. The result in the assay with MCF7 [6] and with MCF7 [8] was Active.
Take `C[C@H]1[C@@H](O)O[C@@H]2O[C@@]3(C)CC[C@H]4[C@H](C)CC[C@@H]1[C@@]24OO3` [ARTENIMOL]: in the assay with HUVEC [1], the Efficacy is listed as 28%. In addition, the IC50 in the assay with HUVEC [7] came out at 1400 nM. Moreover, in the assay with Chorioallantoic membrane, the Activity amounted to 2.8%.
As for `COC(=O)N(CCCCN(CCCNC(=O)OCCOCCN1C(=O)[C@H](C)[C@@H]2CC[C@@H](C)[C@@H]3CC[C@@]4(C)OO[C@]32[C@H]1O4)C(=O)OC)CCCNC(=O)OCCOCCN1C(=O)[C@H](C)[C@@H]2CC[C@@H](C)[C@@H]3CC[C@@]4(C)OO[C@]32[C@H]1O4`, in the assay on MCF7 [2], the Activity entry was “Dose-dependent effect” and the IC50 is 1000 nM. In addition, in the assay on MCF7 [9], the Efficacy turned out to be 48%.
Regarding `C[C@H]1[C@@H](CCCOC(=O)NCCCCNC(=O)OCCC[C@H]2O[C@@H]3O[C@@]4(C)CC[C@H]5[C@H](C)CC[C@@H]([C@H]2C)[C@@]35OO4)O[C@@H]2O[C@@]3(C)CC[C@H]4[C@H](C)CC[C@@H]1[C@@]24OO3`, the values for the Efficacy with HUVEC [1] and with MCF7 [9] were 27% and 61%, respectively. Further, the Activity entry in the assay on MCF7 [2] is “Dose-dependent effect”; in the assay with Chorioallantoic membrane, 14.3%. The IC50 was found to be 1000 nM in the assay with MCF7 [2] and 3600 nM in the assay with HUVEC [7]. Besides, the result in the assay with MCF7 [3] and with MCF7 [4] was inactive. For the same compound, the result in the assay with MCF7 [5], with MCF7 [6] and in the assay on MCF7 [8] was Active.
With `C[C@H]1[C@@H](OCCOCCOC(=O)NCCCCNC(=O)OCCOCCO[C@H]2O[C@@H]3O[C@@]4(C)CC[C@H]5[C@H](C)CC[C@@H]([C@H]2C)[C@@]35OO4)O[C@@H]2O[C@@]3(C)CC[C@H]4[C@H](C)CC[C@@H]1[C@@]24OO3`, in the assay on MCF7 [2], the Activity result is “Dose-dependent effect” and the IC50 amounted to 1000 nM. Further, the Efficacy in the assay with MCF7 [9] is reported as 50%.
On the same counts, the results for `COC(=O)N(CCCCNC(=O)OCCOCCN1C(=O)[C@H](C)[C@@H]2CC[C@@H](C)[C@@H]3CC[C@@]4(C)OO[C@]32[C@H]1O4)CCCNC(=O)OCCOCCN1C(=O)[C@H](C)[C@@H]2CC[C@@H](C)[C@@H]3CC[C@@]4(C)OO[C@]32[C@H]1O4` are “Dose-dependent effect”, 999 nM and 39%.
Turning to `COC(=O)N(CCCCNC(=O)OCCOCCO[C@H]1O[C@@H]2O[C@@]3(C)CC[C@H]4[C@H](C)CC[C@@H]([C@H]1C)[C@@]24OO3)CCCNC(=O)OCCOCCO[C@H]1O[C@@H]2O[C@@]3(C)CC[C@H]4[C@H](C)CC[C@@H]([C@H]1C)[C@@]24OO3`, the Efficacy in the assay on MCF7 [9] was found to be 11.2%.
As for `COC(=O)N(CCCCN(CCCNC(=O)OCCOCCO[C@H]1O[C@@H]2O[C@@]3(C)CC[C@H]4[C@H](C)CC[C@@H]([C@H]1C)[C@@]24OO3)C(=O)OC)CCCNC(=O)OCCOCCO[C@H]1O[C@@H]2O[C@@]3(C)CC[C@H]4[C@H](C)CC[C@@H]([C@H]1C)[C@@]24OO3`, in the assay on MCF7 [2], the Activity result was “Dose-dependent effect” and the IC50 came to 1000 nM. The Efficacy in the assay on MCF7 [9] is 64%.
On to `C[C@@H]1CC[C@H]2[C@@H](C)C(=O)N(CCOCCOC(=O)NCCCCNC(=O)OCCOCCN3C(=O)[C@H](C)[C@@H]4CC[C@@H](C)[C@@H]5CC[C@@]6(C)OO[C@]54[C@H]3O6)[C@@H]3O[C@@]4(C)CC[C@@H]1[C@@]23OO4`, for which the Efficacy in the assay on HUVEC [1] came out at 23%; with MCF7 [9] it was 52%. In the assay on MCF7 [2], the Activity result is “Dose-dependent effect”. For the same compound, the values for the IC50 with MCF7 [2] and in the assay with HUVEC [7] were 999 nM and 2300 nM, respectively. The outcome in the assay with MCF7 [3] and with MCF7 [4] was inactive. Also, the result with MCF7 [5], with MCF7 [6] and in the assay on MCF7 [8] was Active.
Take `C[C@@H]1CC[C@H]2[C@@H](C)C(=O)O[C@@H]3O[C@@]4(C)CC[C@@H]1[C@]32OO4` [ARTEMISININ]: the Efficacy amounted to 22% in the assay with HUVEC [1] and 14% in the assay on MCF7 [9]. Further, the Activity entry was “Dose-dependent effect” in the assay with MCF7 [2] and 6.3% in the assay on Chorioallantoic membrane. Also, the result with MCF7 [3] and in the assay with MCF7 [4] was inactive. The outcome in the assay with MCF7 [5], in the assay on MCF7 [6] and with MCF7 [8] was Active. For the same compound, the IC50 in the assay on HUVEC [7] worked out at 1100 nM.
As to `C[C@H]1[C@@H](CCCO)O[C@@H]2O[C@]3(C)CC[C@H]4[C@H](C)CC[C@@H]1[C@@]24OO3`, the result in the assay on MCF7 [10] was inactive.
With `COC(=O)N(CCCCN(CCCNC(=O)OCCC[C@H]1O[C@@H]2O[C@@]3(C)CC[C@H]4[C@H](C)CC[C@@H]([C@H]1C)[C@@]24OO3)C(=O)OC)CCCNC(=O)OCCC[C@H]1O[C@@H]2O[C@@]3(C)CC[C@H]4[C@H](C)CC[C@@H]([C@H]1C)[C@@]24OO3`, the Efficacy in the assay on HUVEC [1] was determined as 27%; with MCF7 [9], 70%. The Activity entry with MCF7 [2] was “Dose-dependent effect”; with Chorioallantoic membrane it was 22%. For the same compound, the values for the IC50 in the assay on MCF7 [2] and in the assay with HUVEC [7] were 1000 nM and 7500 nM, respectively. For the same compound, the outcome with MCF7 [3] and in the assay with MCF7 [4] was inactive. Also, the outcome with MCF7 [5], in the assay with MCF7 [6] and with MCF7 [8] was Active.
